Source: ChEMBL document CHEMBL4152207, “Discovery of potent and selective BRD4 inhibitors capable of blocking TLR3-induced acute airway inflammation” (Eur J Med Chem, 2018)
The source made the active and inactive calls. The rule behind the calls is not given here.

Assays:
[1] = test system: Mus musculus; assay: Pulmonary toxicity in mouse at 1 to 50 mg/kg, ip dosed daily for 1 month by histological analysis; format: organism-based; details: in vivo
[2] = species on record: Rattus norvegicus; assay: Displacement of [125I]alpha-dendrotoxin from rat Voltage-gated potassium channel at 10 uM after 60 mins by scintillation counting analysis relative to control
Summary of the method: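 Run within a commercial off-target panel of receptors and enzymes, with compound tested at a single concentration of 10 μM.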

[3] = test system: Mus musculus; assay: Anti-inflammatory activity in poly(I:C)-induced airway inflammation C57BL/6 mouse model assessed as reduction in total cells in bronchoalveolar lavage fluid at 10 mg/kg, ip administered 1 day prior to poly(I:C) stimulation and redosed on day 2 followed by poly(I:C) stimulation by trypan blue staining-based hemocytometric analysis; format: functional, organism-based
[4] = target: Endothelin-1 receptor (Homo sapiens) (UniProt P25101); assay: Displacement of [125I]endothelin-1 from human recombinant endothelin ETA receptor at 10 uM after 120 mins by scintillation counting analysis relative to control
Chain of Endothelin-1 receptor (Homo sapiens) (P25101 whole entry): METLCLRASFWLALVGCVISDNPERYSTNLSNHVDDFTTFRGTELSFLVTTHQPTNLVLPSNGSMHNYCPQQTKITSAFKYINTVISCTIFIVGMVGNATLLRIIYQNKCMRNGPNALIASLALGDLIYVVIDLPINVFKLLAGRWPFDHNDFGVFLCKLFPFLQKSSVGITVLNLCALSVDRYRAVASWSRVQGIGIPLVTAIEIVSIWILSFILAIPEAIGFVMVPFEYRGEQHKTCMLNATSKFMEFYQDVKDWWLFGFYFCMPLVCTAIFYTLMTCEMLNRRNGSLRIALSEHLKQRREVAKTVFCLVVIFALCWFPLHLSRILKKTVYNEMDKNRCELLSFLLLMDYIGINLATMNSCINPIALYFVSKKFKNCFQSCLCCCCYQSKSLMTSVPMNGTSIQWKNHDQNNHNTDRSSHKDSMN

Cc1cc(/N=N/c2ccc(S(=O)(=O)NC3CCCC3)cc2)c(N)cc1O
Activity [1]: Non-Toxic | Activity [2]: 8.5% | Activity [3]: Active | Activity [4]: -4.3%
